Active and inactive are the calls of the source. The rule behind the calls is not given here.
Tests used:
K562 [1] = experiment: Induction of apoptosis in human K562 cells assessed as necrotic cells at 1.2 uM after 48 hrs by Annexin V-FITC/propidium iodide-staining based flow cytometric analysis (reference value: 0.13 to 0.27%); assay type: functional
Method in brief: (§1)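 K562 seeded at 4 × 10^5 cells/well, 12 h, then exposed 48 h. Cells washed in ice-cold PBS, suspended in binding buffer, stained with annexin V-FITC and PI for 15 min at room temperature in the dark, and read by flow cytometry within 1 h. Cells counted as early/late apoptotic as % of total; n = 3.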

K562 [2] = experiment: Induction of apoptosis in human K562 cells assessed as late apoptotic cells at 0.4 uM after 48 hrs by Annexin V-FITC/propidium iodide-staining based flow cytometric analysis (reference value: 2.25 to 2.67%); assay type: functional; method in brief: as §1
K562 [3] = experiment: Induction of apoptosis in human K562 cells assessed as late apoptotic cells at 1.2 uM after 48 hrs by Annexin V-FITC/propidium iodide-staining based flow cytometric analysis (reference value: 2.25 to 2.67%); assay type: functional; method in brief: as §1
K562 [4] = experiment: Induction of apoptosis in human K562 cells assessed as early apoptotic cells at 0.4 uM after 48 hrs by Annexin V-FITC/propidium iodide-staining based flow cytometric analysis (reference value: 0.92 to 1.45%); assay type: functional; method in brief: as §1
K562 [5] = experiment: Induction of apoptosis in human K562 cells assessed as increase in cytosolic cytochrome c level up to 4 uM after 48 hrs by Western blot analysis; assay type: functional, cell-based
Method in brief: (§2)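 K562 treated 48 h, then lysed on ice for 30 min; cytosolic and mitochondrial fractions isolated by kit where needed, protein measured by BCA. 60 μg/lane run on SDS-PAGE, transferred to PVDF, blocked in 5% milk/TBST for 4 h. Probed for cytochrome c, caspase-9, caspase-3 (total/cleaved), PARP; alkaline phosphatase secondary.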

K562 [6] = experiment: Induction of apoptosis in human K562 cells assessed as decrease in cytochrome c level in mitochondria up to 4 uM after 48 hrs by Western blot analysis; assay type: functional, cell-based; method in brief: as §2
K562 [7] = experiment: Induction of apoptosis in human K562 cells assessed as viable cells at 0.8 uM after 48 hrs by Annexin V-FITC/propidium iodide-staining based flow cytometric analysis (reference value: 95.75 to 96.56%); assay type: functional; conditions: K562, 48 h, read-out: Activity; method in brief: as §1
K562 [8] = experiment: Induction of apoptosis in human K562 cells assessed as necrotic cells at 0.4 uM after 48 hrs by Annexin V-FITC/propidium iodide-staining based flow cytometric analysis (reference value: 0.13 to 0.27%); assay type: functional; method in brief: as §1
K562 [9] = experiment: Induction of apoptosis in human K562 cells assessed as caspase-9 activation at 4 uM after 48 hrs by Western blot analysis relative to control; assay type: functional; method in brief: as §2
K562 [10] = experiment: Cytotoxicity against human K562 cells assessed as cell growth inhibition after 48 hrs by MTT assay; assay type: functional, cell-based; conditions: K562, 48 h
Method in brief: (§3)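 Suspension cells seeded at 5000/well (HL-60 in IMDM, K562 in RPMI, both with 10% FBS) and treated. MTT then added for 4 h at 37 °C; plates centrifuged at 3000 rpm for 30 min, medium removed, DMSO added, OD570 read. IC50 taken as concentration giving 50% growth inhibition; triplicate.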

K562 [11] = experiment: Decrease in mitochondrial membrane potential in human K562 cells after 48 hrs by JC-1 staining based flow cytometry; assay type: functional, cell-based
Method in brief: (§4)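 K562 seeded at 4 × 10^5 cells/well, after 12 h treated 48 h. Cells washed in ice-cold PBS, loaded with JC-1 ([…]) at 37 °C for 15 min, rinsed, and analysed by flow cytometry (% cells with red aggregates) and fluorescence microscopy (red aggregates vs green monomers).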

K562 [12] = experiment: Induction of apoptosis in human K562 cells assessed as viable cells at 1.2 uM after 48 hrs by Annexin V-FITC/propidium iodide-staining based flow cytometric analysis (reference value: 95.75 to 96.56%); assay type: functional; conditions: K562, 48 h, read-out: Activity; method in brief: as §1
K562 [13] = experiment: Induction of mitochondrial membrane depolarization in human K562 cells assessed as cell with intact mitochondrial membrane potential at 1 uM after 48 hrs by JC-1 staining based flow cytometric analysis (reference value: 97.63 to 97.67%); assay type: functional; method in brief: as §4
ECa-109 cell line = experiment: Cytotoxicity against human ECA109 cells assessed as cell growth inhibition after 48 hrs by MTT assay; assay type: functional, cell-based; conditions: ECa-109, 48 h
Method in brief: (§5)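 Adherent cells seeded at 5000/well, left 16−24 h, then exposed 48 h at 37 °C, 5% CO2 in RPMI with 10% FBS. Medium refreshed, MTT added for 4 h at 37 °C, medium removed, formazan dissolved in DMSO, OD570 read. IC50 taken as concentration inhibiting growth by 50%; triplicate.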

HepG2 = experiment: Cytotoxicity against human HepG2 cells assessed as cell growth inhibition after 48 hrs by MTT assay; assay type: functional, cell-based; conditions: HepG2, 48 h; method in brief: as §5
K562 [14] = experiment: Induction of mitochondrial membrane depolarization in human K562 cells assessed as cells with mitochondrial membrane potential loss at 2 uM after 48 hrs by JC-1 staining based flow cytometric analysis (reference value: 1.89 to 2.23%); assay type: functional
K562 [15] = experiment: Induction of apoptosis in human K562 cells assessed as necrotic cells at 0.8 uM after 48 hrs by Annexin V-FITC/propidium iodide-staining based flow cytometric analysis (reference value: 0.13 to 0.27%); assay type: functional; method in brief: as §1
K562 [16] = experiment: Induction of mitochondrial membrane depolarization in human K562 cells assessed as cells with mitochondrial membrane potential loss at 1 uM after 48 hrs by JC-1 staining based flow cytometric analysis (reference value: 1.89 to 2.23%); assay type: functional
A549 = experiment: Cytotoxicity against human A549 cells assessed as cell growth inhibition after 48 hrs by MTT assay; assay type: functional, cell-based; conditions: A549, 48 h; method in brief: as §5
[17] = Drug uptake in mitochondria of human K562 cells at 10 uM after 4 hrs by RP-HPLC analysis relative to betulin; assay type: ADME
Method in brief: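 K562 exposed to 10 μM compound or betulin for 4 h, washed, mitochondria isolated by kit, pellet extracted twice with dichloromethane/methanol (2:1). Residue assayed by RP-HPLC on C18: betulin in 100% acetonitrile, detection 220 nm; conjugate in 80% acetonitrile with 0.1% formic acid, detection 267 nm. Amounts normalised to protein; n = 3.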

K562 [18] = experiment: Induction of mitochondrial membrane depolarization in human K562 cells assessed as cells with mitochondrial membrane potential loss at 4 uM after 48 hrs by JC-1 staining based flow cytometric analysis (reference value: 1.89 to 2.23%); assay type: functional
K562 [19] = experiment: Induction of apoptosis in human K562 cells assessed as upregulation of cleaved PARP up to 4 uM after 48 hrs by Western blot analysis; assay type: functional, cell-based
HL-60 = experiment: Cytotoxicity against human HL60 cells assessed as cell growth inhibition after 48 hrs by MTT assay; assay type: functional, cell-based; conditions: HL-60, 48 h; method in brief: as §3
L02 = experiment: Cytotoxicity against human HL-7702 cells assessed as cell growth inhibition after 48 hrs by MTT assay; assay type: cell-based; conditions: L02, 48 h; method in brief: as §5
K562 [20] = experiment: Induction of apoptosis in human K562 cells assessed as caspase-3 activation at 4 uM after 48 hrs by Western blot analysis relative to control; assay type: functional; method in brief: as §2
K562 [21] = experiment: Induction of apoptosis in human K562 cells assessed as early apoptotic cells at 1.2 uM after 48 hrs by Annexin V-FITC/propidium iodide-staining based flow cytometric analysis (reference value: 0.92 to 1.45%); assay type: functional; method in brief: as §1

For `C=C(C)[C@@H]1CC[C@]2(COC(=O)CCCC[P+](c3ccccc3)(c3ccccc3)c3ccccc3)CC[C@]3(C)[C@H](CC[C@@H]4[C@@]5(C)CC[C@H](O)C(C)(C)[C@@H]5CC[C@]43C)[C@@H]12.[Br-]`, the Activity (K562 [1]) was 4.41%, the Activity (K562 [2]) was 4.67% and the Activity (K562 [3]) was 38.25%. The Activity (K562 [4]) was 6.68%, the Activity (K562 [5]) was “Active” and the Activity (K562 [6]) was “Active”. For the same compound, the viability at 0.8 µM (K562 [7]) was 63.2%, the Activity (K562 [8]) was 0.53% and the “fold change (FC)” value (K562 [9]) was 1.5. The IC50 (K562 [10]) was 570 nM, the Activity (K562 [11]) was “Dose-dependent effect” and the viability at 1.2 µM (K562 [12]) was 45.3%. The Activity (K562 [13]) was 93.08%, the IC50 (ECa-109 cell line) was 780 nM and the IC50 (HepG2) was 1090 nM. It also gave an Activity (K562 [14]) of 17.08%, an Activity (K562 [15]) of 3.7% and an Activity (K562 [16]) of 6.47%. The IC50 (A549) was 610 nM, the “fold change (FC)” value [17] was 3.4 and the Activity (K562 [18]) was 61.4%. The Activity (K562 [19]) was “Active”, the IC50 (HL-60) was 600 nM and the IC50 (L02) was 6.62 µM. The “fold change (FC)” value (K562 [20]) was 2.1 and the Activity (K562 [21]) was 12.03%.
